Where two headings read alike, the source gives them in different places. Where only a bound is given, the exact number is not on record here.

We go through 20 compounds from PMC10938339 (ACS Omega, 2024).

Series [1] concerns the target T1, PPT1 (Homo sapiens, UniProt P50897).
T1 sequence (P50897 28-306): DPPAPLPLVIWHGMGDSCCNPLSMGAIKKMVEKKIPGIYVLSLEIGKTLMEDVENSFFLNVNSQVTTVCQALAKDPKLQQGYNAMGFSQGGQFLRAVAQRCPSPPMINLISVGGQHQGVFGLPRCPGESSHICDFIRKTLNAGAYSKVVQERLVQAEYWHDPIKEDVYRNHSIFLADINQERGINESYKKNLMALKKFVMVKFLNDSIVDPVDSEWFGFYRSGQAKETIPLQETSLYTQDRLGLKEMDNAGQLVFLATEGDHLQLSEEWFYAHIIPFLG
In words: biochemical. The settings on record: for IC50: IC50 (95 % CI).

Series [2] concerns PPT1. The settings on record: cited from earlier work.
The subject of series [3] is neuroblastoma SH-SY5Y cell line. Format: cell-based, human. The settings on record: 48 h treatment, alamarBlue 18 h; NA = not active. Background: The colour change of resazurin is a common sign of viable cells or microbes.
Series [4] concerns the target T2, PPT1 in HepG2 cell extracts (Homo sapiens, UniProt P50897).
T2 sequence (P50897 28-306): T1 sequence (P50897 28-306)
In words: PPT1 inhibition in HepG2 cell extracts. The conditions noted are these: cell extracts treated 1 h. Format: biochemical. Put shortly:
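HepG2 lysates, prepared as for cells (MPER, protease inhibitor, 0.5% Triton X-100, 14,000 rpm spin), were treated directly with compound for 1 h. PPT1 activity was then read with the MU-6S-Palm-βGlc/β-glucosidase assay, measuring 4-methylumbelliferone fluorescence. Biological duplicates with technical triplicates; percent activity expressed relative to DMSO control.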

For series [5] the following is noted: cited from earlier work.
For a further series, the target named is T3, PPT1 in HepG2 cells (Homo sapiens, UniProt P50897).
T3 sequence (P50897 28-306): T1 sequence (P50897 28-306)
In words: PPT1 inhibition in HepG2 cells. The conditions noted are these: intact cells treated 5 h, activity relative to DMSO control. Format: cell-based. In outline: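 HepG2 cells in DMEM + 10% FBS (37 °C, 5% CO2) were seeded overnight, then exposed to compound in medium for 5 h. They were lysed in MPER with protease inhibitor and 0.5% Triton X-100, spun at 14,000 rpm for 15 min, and protein-normalised. Lysates were assayed with MU-6S-Palm-βGlc plus β-glucosidase (4-MU fluorescence, Ex 365/Em 448, 4-MU standard curve). Biological duplicates, technical triplicates; activity relative to DMSO.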

For series [6] the following is noted: cited from earlier work. This is another data set of the same source.

By IC50 is commonly meant the concentration that inhibits the measured activity by half. For the compound `CCN(CC)Cc1cc(Nc2ccnc3cc(Cl)ccc23)ccc1O` [Amodiaquine], the IC50 against PPT1 [1] turned out to be 344 µM.

At PPT1 [1], `CCN(CC)CCCC(C)Nc1ccnc2cc(Cl)ccc12` (centres unmarked) [Chloroquine] came in with a half-inhibitory concentration (IC50) of 47.2 µM. As to `CC(C)(C)NC1CCN(c2cc(NCc3ccc(Cl)cc3)nc3ccccc23)CC1` [GNS561], the PPT1 inhibition in the series on PPT1 [2] (1 μM after 3 h) is 25%; in the series with PPT1 [2] (1 μM after 72 h), 50%.

Turning to `CCN(CC)CCNc1ccc(CO)c2sc3ccccc3c(=O)c12` [Hycanthone], the IC50 at PPT1 [1] was 111 µM. Take `CCN(CCO)CCCC(C)Nc1ccnc2cc(Cl)ccc12` (centres unmarked) [Hydroxychloroquine]: the “SH-SY5Y IC50” value in series [3] is recorded as “did not reach a 50% decrease in cell viability at the highest concentration tested”. On PPT1 [1], this compound displayed an IC50 of 109 µM. The term inhibition denotes how much of the control response was suppressed. Low values mean a response near the control, high ones a response far below the control. As for `OC(c1cc(C(F)(F)F)nc2c(C(F)(F)F)cccc12)C1CCCCN1` (centres unmarked) [Mefloquine], at PPT1 [1] (compound 125 μM), the inhibition at 125 µM was ≤ 50%.

Turning to `Cc1ncc([N+](=O)[O-])n1CCO` [Metronidazole], the IC50 on PPT1 [1] is > 100 µM.

As for `CCOC(=O)[N-]c1cn(N2CCOCC2)n[o+]1` [Molsidomine], the concentration for half-maximal inhibition (IC50) against PPT1 [1] was > 100 µM.

For orientation: % Inhibition means the percentage by which the read-out fell short of the control. Higher therefore signals a response far below the control. For `CCCCCCCCCCC[C@@H](C[C@@H]1OC(=O)[C@H]1CCCCCC)OC(=O)[C@H](CC(C)C)NC=O` [Orlistat], in series [4], the “PPT1 inhibition in HepG2 cell extracts (in words)” value is reported as “inhibited PPT1 in cell extracts”. Also, the oral absorption result in series [5] was “poorly orally absorbed”. The IC50 against PPT1 [1] is 0.179 µM. The “% Inhibition” value at PPT1 [1] (Spectrum Collection library screen, substrate 20 μM) is listed as 90.7%. Besides, the “PPT1 inhibition in HepG2 cells (in words)” value on PPT1 in HepG2 cells is reported as “poor PPT1 inhibition”. Take `Cc1ncc([N+](=O)[O-])n1CC(O)CCl` (centres unmarked) [Ornidazole]: the IC50 on PPT1 [1] is > 100 µM.

`CCCCCCCCCC[C@@H]1C(=O)O[C@H]1CCc1ccc(OC)c(OC)c1` [Palmostatin B]: in series [4], the “PPT1 inhibition in HepG2 cell extracts (in words)” value is “inhibited PPT1 in cell extracts”. On PPT1 [1], this compound displayed an IC50 of 0.0118 µM. Further, the “PPT1 inhibition in HepG2 cells (in words)” value at PPT1 in HepG2 cells was “poor PPT1 inhibition”. In the case of `CC(CN1c2ccccc2Sc2ccccc21)N(C)C` (centres unmarked) [Promethazine], the IC50 at PPT1 [1] is > 100 µM. Same read-out and setting: the figure for `CCN(CC)CCCC(C)Nc1c2ccc(Cl)cc2nc2ccc(OC)cc12` (centres unmarked) [Quinacrine] is ~169 µM; for `CO[C@H]1/C=C/O[C@@]2(C)Oc3c(C)c(O)c4c(O)c(c(/C=N/N5CCN(C6CCCC6)CC5)c(O)c4c3C2=O)NC(=O)/C(C)=C\C=C\[C@H](C)[C@H](O)[C@@H](C)[C@@H](O)[C@@H](C)[C@H](OC(C)=O)[C@@H]1C` [Rifapentine] it is 63.3 µM; for `C[C@@H]1O[C@@H](OC[C@H]2O[C@@H](Oc3c(-c4ccc(O)c(O)c4)oc4cc(O)cc(O)c4c3=O)[C@H](O)[C@@H](O)[C@@H]2O)[C@H](O)[C@H](O)[C@H]1O` [Rutin trihydrate] it is ~156 µM. On to `Cn1nnc2c(C(N)=O)ncn2c1=O` [Temozolomide], for which, on PPT1 [1], the IC50 came to 236 µM. The same measure, in the same setting: next, `CN(C)[C@@H]1C(O)=C(C(N)=O)C(=O)[C@@]2(O)C(O)=C3C(=O)c4c(O)cccc4[C@@](C)(O)[C@H]3C[C@@H]12` [Tetracycline]: > 100 µM. Turning to `Cc1ccc(C(=O)c2cc(O)c(O)c([N+](=O)[O-])c2)cc1` [Tolcapone], in series [6], the “blood–brain barrier penetration” value was “can penetrate the blood–brain barrier”. Besides, half-maximal inhibition on PPT1 [1] (IC50) required 179 µM. For the compound `COc1cc(C=O)ccc1O` [Vanillin], the IC50 against PPT1 [1] is 647 µM. On to TVB-3166, for which the “PPT1 inhibition (in words)” value on PPT1 [1] (FASN inhibitors tested against PPT1) is on record as “did not inhibit PPT1”.
